{"data": "Measured values of several laboratories", "observed": "microbial growth", "note": "Protocols differ between the studies behind these lines."}
{"Compound": "CC1=NN(CNc2ccc(C(=O)O)cc2)C(=O)C1=NNn1c(-c2ccccc2)nc2ccccc2c1=O", "organism": "Micrococcus luteus", "assay": "broth dilution", "setting": "24 h", "MIC": "50.5 µM"}
{"Compound": "O=C1NC(=S)S/C1=C\\c1ccc(-c2ccc(N(c3ccccc3)c3ccccc3)cc2)c2ccccc12", "organism": "Micrococcus luteus", "assay": "broth dilution", "test system": "ATCC10240", "MIC": "250 µg/mL"}
{"Compound": "O=C1NN=C(N=Cc2ccc(O)cc2O)C1=NNn1c(-c2ccccc2)nc2ccccc2c1=O", "organism": "Micrococcus luteus", "assay": "broth dilution", "setting": "24 h", "MIC": "53.5 µM"}
{"Compound": "O=C1NC(=S)N/C1=C\\c1c2ccccc2c(-c2ccc(N(c3ccccc3)c3ccccc3)cc2)c2ccccc12", "organism": "Micrococcus luteus", "assay": "broth dilution", "test system": "ATCC10240", "MIC": "> 1000 µg/mL"}
{"Compound": "O=c1[nH]c(NCc2ccc(Cl)c(Cl)c2)nc2ncn(CCN3CCOCC3)c12", "organism": "Lactobacillus acidophilus", "assay": "agar dilution", "setting": "48 h", "MIC": "4 µg/mL"}
{"Compound": "O=C1NC(=O)/C(=C/c2ccc3c(c2)OC(F)(F)O3)S1", "organism": "Staphylococcus aureus", "test system": "NCTC8325", "MIC": "> 30 µM"}
{"Compound": "CC1=NN(CNc2ccc(O)cc2)C(=O)C1=NNn1c(-c2ccccc2)nc2ccccc2c1=O", "organism": "Micrococcus luteus", "assay": "broth dilution", "setting": "24 h", "MIC": "53.5 µM"}
{"Compound": "O=C(N[C@H](CO)[C@H](O)c1ccc([N+](=O)[O-])cc1)C(Cl)Cl", "organism": "Micrococcus flavus", "assay": "broth dilution", "MIC": "7 µg/mL"}
{"Compound": "O=C(O)c1cn(C2CC2)c2cc(N3CCNCC3)c(F)cc2c1=O", "organism": "Micrococcus luteus", "assay": "broth dilution", "test system": "ATCC10240", "MIC": "0.98 µg/mL"}
{"Compound": "CNC(=O)c1cc(Oc2ccc(NC(=O)Nc3c(C)cccc3Cl)cc2)ccn1", "organism": "Staphylococcus aureus", "test system": "NCTC8325", "MIC": "> 100 µM"}
{"Compound": "CCc1cc(Nc2cc(=O)n(CCCCO)c(=O)[nH]2)ccc1C", "organism": "Lactobacillus acidophilus", "assay": "agar dilution", "setting": "48 h", "MIC": "32 µg/mL"}
{"Compound": "C#CCCCCC(=O)NC(C)C", "organism": "Staphylococcus aureus", "test system": "NCTC8325", "MIC": "> 100 µM"}
{"Compound": "O=C1NC(=S)S/C1=C\\c1c2ccccc2c(-c2ccc(N(c3ccccc3)c3ccccc3)cc2)c2ccccc12", "organism": "Micrococcus luteus", "assay": "broth dilution", "test system": "ATCC10240", "MIC": "> 1000 µg/mL"}
{"Compound": "COC(=O)c1sc(C(C)(C)C)cc1NC(=O)Nc1ccc(C)cc1", "organism": "Staphylococcus aureus", "test system": "NCTC8325", "MIC": "> 100 µM"}
{"Compound": "O=C(O)CN1C(=O)/C(=C/c2ccc(-c3ccc(N(c4ccccc4)c4ccccc4)cc3)c3ccccc23)SC1=S", "organism": "Micrococcus luteus", "assay": "broth dilution", "test system": "ATCC10240", "MIC": "31.3 µg/mL"}
{"Compound": "CC1(C)S[C@@H]2[C@H](NC(=O)[C@H](N)c3ccccc3)C(=O)N2[C@H]1C(=O)O", "organism": "Bifidobacterium longum", "assay": "broth dilution", "test system": "ATCCBAA999", "MIC": "0.25 µg/mL"}
{"Compound": "CNC(=O)c1ccc2c(c1)NC(=O)/C2=C(\\Nc1cccc(CN(C)C)c1)c1ccccc1", "organism": "Staphylococcus aureus", "test system": "NCTC8325", "MIC": "> 30 µM"}
